Shown are actives, neighbours in structure and some others; about 2.5% of the full set was active somewhere.
dFosB act: mouse delta FosB homodimer activation; AID 493131; activation, % at 25 µM; purified delta FosB, TAMRA-CDK5 oligo fluorescence polarization; percent of positive-control signal above neutral wells; hit rate 0.99% among 340,000;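 active = mean activation above about 17%, with every replicate also reaching it, limit read from the data, passing the limit was not always enough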
VIM-2 inh: blocks Pseudomonas aeruginosa VIM-2 metallo-beta-lactamase; purified VIM-2, nitrocefin hydrolysis, epi-absorbance fluorescence; AID 1527; inhibition, % at 5.6 µM; hit rate 0.89% among 290,000;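 active = inhibition above the mean of all tested compounds plus 3 SD, cutoff set per screening run, cut at about 7.5% in these data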;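 note: red hydrolysis product quenches plate fluorescence so inhibitors raise well fluorescence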
IMP-1 inh: blocks Pseudomonas aeruginosa IMP-1 metallo-beta-lactamase; purified IMP-1, nitrocefin hydrolysis, epi-absorbance fluorescence; hit rate 0.45% among 290,000; inhibition, % at 5.6 µM;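 active = inhibition above the mean plus 3 SD of all compounds in the same screening run, cut at about 4.5% in these data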
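System: Purified recombinant IMP-1 metallo-beta-lactamase enzyme | Measured by: Fluorescence quenching readout, ex 480/em 530 nm | Replication: Singlicate | Incubation: 15 min preincubation plus 25 min reaction at 25 °C | Evaluation: Percent inhibition from optical density relative to buffer-blank wells | Benchmarks: DMSO with and without IMP-1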
m5-HT2A agonist: agonists of mouse serotonin 5-HT2A receptor (HTR2A); activation, % at 7.6 µM; hit rate 0.66% among 360,000; P35363; CHO-K1 mHTR2A beta-arrestin complementation, luminescence; percent of 30 µM serotonin response; AID 624169;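 active = activation above a run cutoff, the mean activation of all tested compounds plus 3 SD, cut at about 14% in these data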
Target sequence (P35363 whole entry, looked up): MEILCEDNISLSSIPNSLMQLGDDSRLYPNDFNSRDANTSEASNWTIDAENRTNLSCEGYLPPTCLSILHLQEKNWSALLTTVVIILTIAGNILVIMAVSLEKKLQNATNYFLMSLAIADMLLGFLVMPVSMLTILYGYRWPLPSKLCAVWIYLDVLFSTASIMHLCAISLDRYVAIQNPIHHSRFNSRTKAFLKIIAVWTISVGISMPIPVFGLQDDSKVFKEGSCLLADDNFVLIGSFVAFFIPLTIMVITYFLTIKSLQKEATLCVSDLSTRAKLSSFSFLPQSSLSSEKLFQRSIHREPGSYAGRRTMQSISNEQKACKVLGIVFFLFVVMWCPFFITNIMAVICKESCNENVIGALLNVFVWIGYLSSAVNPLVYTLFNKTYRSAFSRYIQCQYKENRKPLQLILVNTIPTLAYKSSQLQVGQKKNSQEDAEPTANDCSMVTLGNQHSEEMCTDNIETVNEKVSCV
VIM-2 inh confirm: VIM-2 inhibition, confirmation assay | hit rate 73% among 200 | AID 1860 | inhibition, % at 5.6 µM | purified VIM-2 enzyme, nitrocefin absorbance | shares compounds with IMP-1 inh; in the data active = inhibition above about 8%
TEM-1 counter: blocks E. coli TEM-1 beta-lactamase, VIM-2 IMP-1 counter-screen | AID 2184 | inhibition, % at 5.6 µM | hit rate 50% among 200 | shares compounds with IMP-1 inh | nitrocefin absorbance inhibition; in the data active = inhibition above about 0.66%
IMP-1 inh conf: confirmation of P. aeruginosa IMP-1 metallo-beta-lactamase inhibitors. shares compounds with IMP-1 inh. purified IMP-1 enzyme, absorbance substrate hydrolysis. inhibition, % at 5.6 µM. hit rate 60% among 200; in the data active = inhibition above about 4.9%
Numbers stand for hits; – = inactive; · = no result shown.

SMILES	dFosB act	VIM-2 inh	IMP-1 inh	m5-HT2A agonist	VIM-2 inh confirm	TEM-1 counter	IMP-1 inh conf
O=C1CC(NCc2ccc3c(c2)OCO3)C(=O)N1CCc1ccccc1 (stereo not drawn)	–	47	42	–	–	–	–
CN1C(=O)/C(=C\c2ccc(N(C)C)cc2)OC1=S	–	8.0	9.5	–	8.3	18	6.1
O=C(Cn1c(=O)c2cccn2c2ccccc21)Nc1cc(F)ccc1F	–	–	–	–	·	·	·
COc1ccc(NC(=O)NS(=O)(=O)c2ccc(C)cc2)cn1	–	16	12	–	–	–	–
CCCCCNC(=O)C(c1ccc(-c2ccccc2)cc1)n1c(=O)c(-c2cc3ccccc3[nH]2)nc2ccccc21 (stereo not drawn)	·	·	·	–	·	·	·
CC(C)CC(=O)N1CCN(C(=O)c2ccc(F)cc2)CC1	–	–	–	–	·	·	·
Nc1nc2ccccc2n1S(=O)(=O)c1ccc(Cl)cc1	·	·	·	–	·	·	·
C/C(CC(=O)Nc1cccc(C(F)(F)F)c1)=N/NC(=O)C(=O)NCCO	·	–	–	–	·	·	·
COc1ccc(/C=C2\SC(=O)NC2=S)cc1OC	–	11.9	6.8	–	–	–	–
O=C1CCN2C=Nc3cccc4ccc1c2c34	–	12	12	–	32	28	24
CCOc1cc(N2CCOCC2)c(OCC)cc1NC(=O)c1cccc(S(=O)(=O)N2CCOCC2)c1	–	·	·	–	·	·	·

Screening results deposited in PubChem BioAssay by several laboratories.
